Reference: ChEMBL document CHEMBL2169799, “Synthesis and characterization of a novel prostate cancer-targeted phosphatidylinositol-3-kinase inhibitor prodrug” (J Med Chem, 2012)
Active and inactive are the calls of the source. No cut-off for these calls is given here. *1 amine or outer side, *2 acyl side, *3 side chain or, on linkers, in order; H or OH if unused. Where a SMILES comes first, the peptide text is derived from it. The star is where a group is joined. X1 = O=c1cc(N2CCOCC2)oc2c(-c3ccc(CO*)cc3)cccc12; Morpholide = C1CN(*)CCO1; CO = O=C([*:1])[*:2]

How the values were obtained:
BT-549 [1] = test: Inhibition of PI3 kinase in human BT549 cells assessed as complete reduction of p-Akt T308 level at 30 µM after 30 mins by Western blotting; format: cell-based
BT-549 [2] = test: Inhibition of PI3 kinase in human BT549 cells assessed as reduction of p-Akt T308 level after 30 mins by Western blotting; format: cell-based
C4-2 [3] = test: Inhibition of PI3 kinase in human C4-2 cells assessed as complete reduction of p-Akt T308 level at 30 µM after 30 mins by Western blotting; format: cell-based
C4-2 [4] = test: Inhibition of PI3 kinase in human C4-2 cells assessed as reduction of p-Akt T308 level after 30 mins by Western blotting; format: cell-based
C4-2 [5] = test: Inhibition of PI3 kinase in human C4-2 cells assessed as reduction of p-Akt T308 level after 3 hrs by Western blotting; format: cell-based
BT-549 [6] = test: Inhibition of PI3 kinase in human BT549 cells exposed to C4-2 cells conditioned medium pre-incubated with compound for 6 hrs assessed as reduction of p-Akt T308 level by Western blotting; format: cell-based
Procedure, shortened: (§1)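 Compound incubated 6 h at 37 °C, 5% CO2 in serum-free medium on C4-2 or BT-549 cells; medium then transferred to BT-549 cells for 3 h, PBS control; p-Akt T308 by Western blot.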

LNCaP = test: Inhibition of PI3 kinase in human LNCaP cells assessed as reduction of p-Akt T308 level after 3 hrs by Western blotting; format: cell-based
Procedure, shortened: (§2)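 Cells at ~80% confluence (48 h after seeding 4×10^5 per 6 cm dish), kept serum-free (LNCaP in T-Medium with 2.5% FBS; U-87 MG in DMEM) and dosed over a concentration range for 3 h, PBS control; p-Akt T308 by Western blot, three independent experiments.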

BT-549 [7] = test: Inhibition of PI3 kinase in human BT549 cells exposed to 10 uM compound pre-incubated with 0.5 to 10^4 ng/mL PSA for 6 hrs assessed as reduction of p-Akt T308 levels after 30 mins by Western blotting; format: cell-based
Procedure, shortened: (§3)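 Compound pre-incubated 6 h at 37 °C in 50 mM Tris-HCl, 0.1 M NaCl, pH 7.8 with purified active human semen PSA (0–104 ng/mL), then added to BT-549 cells for 30 min, DMSO control; p-Akt T308 Western blot, three independent experiments.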

[8] = Prodrug activation in medium conditioned with human C4-2 cells assessed as concentration of 4-(2-morpholino-4-oxo-4H-chromen-8-yl) benzyl-2-amino-4-methylpentanoate at 30 uM from 30 mins to 6 hrs by LC-ESI-MS analysis; format: cell-based; settings: c4-2, 30 µM
Procedure, shortened: (§4)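 Serum-free C4-2 or BT-549 cultures given compound, PBS control; media sampled at 30 min, 3 and 6 h. Released drug quantified by C18 UHPLC (water/methanol, 0.1% formic acid gradient) with positive ESI high-resolution Orbitrap MS at mass 496.2569, against standard curve; means ± SEM, n=3.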

BT-549 [9] = test: Inhibition of PI3 kinase in human BT549 cells assessed as reduction of p-Akt T308 level at 30 uM after 30 mins to 6 hrs by Western blotting; format: cell-based
Procedure, shortened: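 Serum-free BT-549 cells (RPMI 1640, 10% FBS, insulin during growth) exposed from 30 min to 6 h, PBS control; p-Akt T308 Western blot of cleared lysates, representative of three independent experiments.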

LNCaP C4-2 [10] = test: Induction of apoptosis in human C4-2 cells expressing Luc-BAD assessed as increase in caspase activity at 3 to 50 uM after 6 hrs by Caspase 3 assay; format: functional, cell-based
Procedure, shortened: (§5)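 C4-2LucBAD cells seeded 4×10^5 per 6 cm dish, grown 48 h in RPMI 1640/10% FBS to ~80% confluence, then serum-free 18 h; treated 6 h (DMSO control). Caspase 3 fluorescence read every 15 min for 1 h, arbitrary units, means ± SEM, n=2; cleaved PARP (89 kDa) by Western blot of same samples.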

BT-549 [11] = test: Inhibition of PI3 kinase in human BT549 cells exposed to BT549 cells conditioned medium pre-incubated with compound for 6 hrs assessed as reduction of p-Akt T308 level by Western blotting; format: cell-based; procedure, shortened: as §1
BT-549 [12] = test: Inhibition of PI3 kinase in human BT549 cells exposed to 10 uM compound pre-incubated in absence of PSA for 6 hrs assessed as reduction of p-Akt T308 levels after 30 mins by Western blotting; format: cell-based; procedure, shortened: as §3
C4-2 [13] = test: Inhibition of PI3 kinase in human C4-2 cells expressing Luc-BAD assessed as reduction of p-Akt T308 level after 3 hrs by Western blotting; format: cell-based
Procedure, shortened: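 Serum-free C4-2LucBAD cells (18 h starvation, RPMI 1640 base) dosed over a concentration range for 3 h, PBS control; p-Akt T308 immunoblot of lysates.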

[14] = Prodrug activation in medium conditioned with human BT549 cells assessed as concentration of 4-(2-morpholino-4-oxo-4H-chromen-8-yl) benzyl-2-amino-4-methylpentanoate at 30 uM from 30 mins to 6 hrs by LC-ESI-MS analysis; format: cell-based; settings: bt-549, 30 µM; procedure, shortened: as §4
LNCaP C4-2 [15] = test: Induction of apoptosis in human C4-2 cells expressing Luc-BAD assessed as increase in cleavage of PARP at 3 to 50 uM after 6 hrs by Western blotting; format: functional, cell-based; procedure, shortened: as §5
BT-549 [16] = test: Inhibition of PI3 kinase in human BT549 cells assessed as reduction of p-Akt T308 level after 3 hrs by Western blotting; format: cell-based; procedure, shortened: as §2
U-87 = test: Inhibition of PI3 kinase in human U-87 cells assessed as reduction of p-Akt T308 level after 3 hrs by Western blotting; format: cell-based; procedure, shortened: as §2
C4-2 [17] = test: Inhibition of PI3 kinase in human C4-2 cells assessed as reduction of p-Akt T308 level at 30 uM by Western blotting; format: cell-based; settings: TDE = time-dependent effect

In the case of `CC(C)C[C@H](N)C(=O)OCc1ccc(-c2cccc3c(=O)cc(N4CCOCC4)oc23)cc1`, the inhibition (BT-549 [1]) was “Active”, the inhibition (BT-549 [2]) was “Dose-dependent effect” and the inhibition (C4-2 [3]) was “Active”. For the same compound, the inhibition (C4-2 [4]) was “Dose-dependent effect”.

In the case of `CC(C)C[C@H](NC(=O)[C@H](CCCCN)NC(=O)[C@H](CO)NC(=O)[C@H](CO)NC(=O)[C@H](Cc1cnc[nH]1)NC(=O)[C@H](CCC(=O)O)NC(=O)[C@H](CC(C)C)NC(=O)N1CCOCC1)C(=O)N[C@@H](CCC(N)=O)C(=O)N[C@@H](CC(C)C)C(=O)OCc1ccc(-c2cccc3c(=O)cc(N4CCOCC4)oc23)cc1` ({Morpholide-CO}-LEHSSKLQL-X1), the inhibition (C4-2 [5]) was “Dose-dependent effect”, the inhibition (BT-549 [6]) was “Active” and the inhibition (LNCaP) was “Dose-dependent effect”. The inhibition (BT-549 [7]) was “Active”, the Drug metabolism [8] was “Active” and the inhibition (BT-549 [9]) was “inactive”. For the same compound, the Activity (LNCaP C4-2 [10]) was “Active”, the inhibition (BT-549 [11]) was “inactive” and the inhibition (BT-549 [12]) was “inactive”. The inhibition (C4-2 [13]) was “Dose-dependent effect”, the Drug metabolism [14] was “Not Active” and the Activity (LNCaP C4-2 [15]) was “Active”. The inhibition (BT-549 [16]) was “inactive”, the inhibition (U-87) was “inactive” and the inhibition (C4-2 [17]) was “tde”.
